From ChEMBL document CHEMBL2396641, “Synthesis, antioxidant, and antimicrobial evaluation of some 2-arylbenzimidazole derivatives” (Bioorg Med Chem Lett, 2013)
≈ marks a conversion by molar mass, not a printed value. Calls of active or inactive are those of the source. The calls are words filed in the database; no cut-off is given here.

Legend:
Escherichia coli = test: Antibacterial activity against Escherichia coli after 24 hrs by agar dilution method; type: functional
Staphylococcus aureus = test: Antibacterial activity against Staphylococcus aureus after 24 hrs by agar dilution method; type: functional
Pseudomonas aeruginosa = test: Antibacterial activity against Pseudomonas aeruginosa after 24 hrs by agar dilution method; type: functional
[1] = test system: Staphylococcus epidermidis; test: Antibacterial activity against Staphylococcus albus after 24 hrs by agar dilution method; type: functional
[2] = Antioxidant activity assessed as superoxide radical anion scavenging activity by spectrophotometric analysis; type: functional
Bacillus cereus = test: Antibacterial activity against Bacillus cereus after 24 hrs by agar dilution method; type: functional
[3] = Antioxidant activity assessed as hydroxyl radical scavenging activity after 1 hr by spectrophotometric analysis; type: functional
NIH3T3 = test: Cytotoxicity against mouse NIH/3T3 cells after 48 hrs by SRB assay; type: cell-based; settings: NIH3T3, 48 h
[4] = test system: Radical scavenging activity; test: Antioxidant activity assessed as DPPH radical scavenging activity after 30 mins by spectrophotometric analysis; type: functional
Summary of the method: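 DPPH radical bleaching followed as loss of absorbance at 517 nm; IC50 derived; mean ± SD, n = 3.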

[5] = Antioxidant activity assessed as ferric ion reducing ability at 1 to 50 uM after 20 mins by spectrophotometric analysis; type: functional
[6] = Antioxidant activity assessed as ferric ion reducing ability after 20 mins by spectrophotometric analysis; type: functional

MIC (Escherichia coli)	MIC (Staphylococcus aureus)	MIC (Pseudomonas aeruginosa)	MIC [1]	EC50 [2]	MIC (Bacillus cereus)	EC50 [3]	EC50 [4]	SMILES	MBC (Escherichia coli)	MBC (Staphylococcus aureus)	MBC (Bacillus cereus)	IC50 (NIH3T3)	Activity [5]	Activity [6]	MBC (Pseudomonas aeruginosa)	MBC [1]
12.5 µM (≈ 3 µg/mL)	100 µM (≈ 24 µg/mL)	> 200 µM	> 200 µM	> 200 µM	50 µM (≈ 12 µg/mL)	> 200 µM	> 200 µM	COc1ccc2[nH]c(-c3ccc(O)cc3)nc2c1	100 µM (≈ 24 µg/mL)	200 µM (≈ 48.1 µg/mL)	200 µM (≈ 48.1 µg/mL)	> 200 µM				
25 µM (≈ 5.26 µg/mL)	> 200 µM	> 200 µM	> 200 µM	122 µM	> 200 µM	> 200 µM	> 200 µM	Oc1ccccc1-c1nc2ccccc2[nH]1	100 µM (≈ 21 µg/mL)			> 200 µM				
12.5 µM (≈ 2.63 µg/mL)	0.39 µM (≈ 0.082 µg/mL)	> 200 µM	> 200 µM	> 200 µM	50 µM (≈ 10.5 µg/mL)	> 200 µM	> 200 µM	Oc1cccc(-c2nc3ccccc3[nH]2)c1	100 µM (≈ 21 µg/mL)	0.78 µM (≈ 0.164 µg/mL)	200 µM (≈ 42 µg/mL)	> 200 µM				
> 200 µM	100 µM (≈ 27 µg/mL)	> 200 µM	> 200 µM	> 200 µM	50 µM (≈ 13.5 µg/mL)	> 200 µM	58 µM	COc1ccc2[nH]c(-c3ccc(O)c(OC)c3)nc2c1		200 µM (≈ 54.1 µg/mL)	200 µM (≈ 54.1 µg/mL)	> 200 µM				
> 200 µM	> 200 µM	> 200 µM	> 200 µM	> 200 µM	100 µM (≈ 25.6 µg/mL)	> 200 µM	23 µM	COc1ccc(O)cc1-c1nc2cc(O)ccc2[nH]1			> 200 µM	> 200 µM	Active	Dose-dependent effect		
> 200 µM	6.25 µM (≈ 1.78 µg/mL)	> 200 µM	> 200 µM	> 200 µM	100 µM (≈ 28.4 µg/mL)	> 200 µM	> 200 µM	COc1ccc(OC)c(-c2nc3cc(OC)ccc3[nH]2)c1		50 µM (≈ 14.2 µg/mL)	200 µM (≈ 56.9 µg/mL)	> 200 µM				
25 µM (≈ 5.61 µg/mL)	> 200 µM	> 200 µM	> 200 µM	> 200 µM	50 µM (≈ 11.2 µg/mL)	> 200 µM	> 200 µM	COc1ccc2[nH]c(-c3ccccc3)nc2c1	100 µM (≈ 22.4 µg/mL)		200 µM (≈ 44.9 µg/mL)	> 200 µM				
25 µM (≈ 5.26 µg/mL)	12.5 µM (≈ 2.63 µg/mL)	> 200 µM	> 200 µM	> 200 µM	> 200 µM	> 200 µM	> 200 µM	Oc1ccc(-c2nc3ccccc3[nH]2)cc1	100 µM (≈ 21 µg/mL)	50 µM (≈ 10.5 µg/mL)		> 200 µM				
6.25 µM (≈ 1.41 µg/mL)	1.56 µM (≈ 0.353 µg/mL)	> 200 µM	100 µM (≈ 22.6 µg/mL)	169 µM	25 µM (≈ 5.66 µg/mL)	124 µM	30 µM	Oc1ccc2[nH]c(-c3ccccc3O)nc2c1	25 µM (≈ 5.66 µg/mL)	1.56 µM (≈ 0.353 µg/mL)	25 µM (≈ 5.66 µg/mL)	> 200 µM	Active	Dose-dependent effect		> 200 µM
6.25 µM (≈ 1.59 µg/mL)	25 µM (≈ 6.36 µg/mL)	> 200 µM	100 µM (≈ 25.4 µg/mL)	> 200 µM	50 µM (≈ 12.7 µg/mL)	> 200 µM	> 200 µM	COc1ccc(-c2nc3cc(OC)ccc3[nH]2)cc1	100 µM (≈ 25.4 µg/mL)	200 µM (≈ 50.9 µg/mL)	200 µM (≈ 50.9 µg/mL)	> 200 µM				> 200 µM
12.5 µM (≈ 3 µg/mL)	100 µM (≈ 24 µg/mL)	> 200 µM	> 200 µM	> 200 µM	25 µM (≈ 6.01 µg/mL)	> 200 µM	> 200 µM	COc1ccc2[nH]c(-c3cccc(O)c3)nc2c1	100 µM (≈ 24 µg/mL)	200 µM (≈ 48.1 µg/mL)	200 µM (≈ 48.1 µg/mL)	> 200 µM				
100 µM (≈ 22.6 µg/mL)	1.56 µM (≈ 0.353 µg/mL)	> 200 µM	> 200 µM	> 200 µM	25 µM (≈ 5.66 µg/mL)	> 200 µM	40 µM	Oc1cccc(-c2nc3cc(O)ccc3[nH]2)c1	> 200 µM	1.56 µM (≈ 0.353 µg/mL)	50 µM (≈ 11.3 µg/mL)	> 200 µM	Active	Dose-dependent effect		
6.25 µM (≈ 1.6 µg/mL)	50 µM (≈ 12.8 µg/mL)	> 200 µM	100 µM (≈ 25.6 µg/mL)	189 µM	50 µM (≈ 12.8 µg/mL)	> 200 µM	129 µM	COc1ccc2[nH]c(-c3ccc(O)cc3O)nc2c1	100 µM (≈ 25.6 µg/mL)	100 µM (≈ 25.6 µg/mL)	100 µM (≈ 25.6 µg/mL)	> 200 µM				200 µM (≈ 51.3 µg/mL)
6.25 µM (≈ 1.21 µg/mL)	100 µM (≈ 19.4 µg/mL)	> 200 µM	> 200 µM	> 200 µM	> 200 µM	> 200 µM	> 200 µM	c1ccc(-c2nc3ccccc3[nH]2)cc1	100 µM (≈ 19.4 µg/mL)	> 200 µM		> 200 µM				
100 µM (≈ 24 µg/mL)	> 200 µM	> 200 µM	> 200 µM	87 µM	200 µM (≈ 48.1 µg/mL)	190 µM	> 200 µM	COc1ccc2[nH]c(-c3ccccc3O)nc2c1	> 200 µM		> 200 µM	> 200 µM				
> 200 µM	50 µM (≈ 14.2 µg/mL)	> 200 µM	100 µM (≈ 28.4 µg/mL)	> 200 µM	25 µM (≈ 7.11 µg/mL)	> 200 µM	> 200 µM	COc1ccc2[nH]c(-c3ccc(OC)c(OC)c3)nc2c1		200 µM (≈ 56.9 µg/mL)	100 µM (≈ 28.4 µg/mL)	> 200 µM				> 200 µM
> 200 µM	> 200 µM	> 200 µM	> 200 µM	> 200 µM	100 µM (≈ 24.2 µg/mL)	77 µM	33 µM	Oc1ccc2[nH]c(-c3ccc(O)c(O)c3)nc2c1			> 200 µM	> 200 µM	Active	Dose-dependent effect		
> 200 µM	> 200 µM	> 200 µM	> 200 µM	> 200 µM	> 200 µM	> 200 µM	> 200 µM	COc1cc(OC)cc(-c2nc3cc(OC)ccc3[nH]2)c1				> 200 µM				
12.5 µM (≈ 2.8 µg/mL)	1.56 µM (≈ 0.35 µg/mL)	> 200 µM	100 µM (≈ 22.4 µg/mL)	> 200 µM	50 µM (≈ 11.2 µg/mL)	> 200 µM	> 200 µM	COc1ccc(-c2nc3ccccc3[nH]2)cc1	50 µM (≈ 11.2 µg/mL)	1.56 µM (≈ 0.35 µg/mL)	100 µM (≈ 22.4 µg/mL)	> 200 µM				100 µM (≈ 22.4 µg/mL)
> 200 µM	6.25 µM (≈ 1.78 µg/mL)	> 200 µM	100 µM (≈ 28.4 µg/mL)	> 200 µM	> 200 µM	> 200 µM	> 200 µM	COc1ccc(-c2nc3cc(OC)ccc3[nH]2)c(OC)c1		50 µM (≈ 14.2 µg/mL)		> 200 µM				200 µM (≈ 56.9 µg/mL)
				> 200 µM		65 µM	36 µM	CC(C)(C)c1cc(O)ccc1O [E319]						Dose-dependent effect		

SMILES	MIC (Escherichia coli)	MIC (Staphylococcus aureus)	MIC (Pseudomonas aeruginosa)	MIC [1]	EC50 [2]	MIC (Bacillus cereus)	EC50 [3]	EC50 [4]	MBC (Escherichia coli)	MBC (Staphylococcus aureus)	MBC (Bacillus cereus)	IC50 (NIH3T3)	Activity [5]	Activity [6]	MBC (Pseudomonas aeruginosa)	MBC [1]
O=C(O)c1cn(C2CC2)c2cc(N3CCNCC3)c(F)cc2c1=O [CIPROFLOXACIN]	0.39 µM (≈ 0.129 µg/mL)	0.39 µM (≈ 0.129 µg/mL)	0.78 µM (≈ 0.258 µg/mL)	0.39 µM (≈ 0.129 µg/mL)		0.39 µM (≈ 0.129 µg/mL)			0.39 µM (≈ 0.129 µg/mL)	0.39 µM (≈ 0.129 µg/mL)	0.39 µM (≈ 0.129 µg/mL)	> 200 µM			0.78 µM (≈ 0.258 µg/mL)	0.39 µM (≈ 0.129 µg/mL)
